Assay results from ChEMBL document CHEMBL4130487, “A pentanoic acid derivative targeting matrix metalloproteinase-2 (MMP-2) induces apoptosis in a chronic myeloid leukemia cell line” (Eur J Med Chem, 2017).

Tests used:
PBMC = experiment: Cytotoxicity against human PBMC assessed as reduction in cell viability after 48 hrs by MTT assay; format: cell-based
Method in brief: (§1)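 A549, MDA-MB-231, K562, U937 and PBMC (PBMC from healthy donors) seeded at 1×10^3 cells/well and left 24 h, then exposed to compounds for 48 h at 37 °C, 5% CO2. Adherent lines were grown in DMEM, the others in RPMI-1640 with 10% heat-inactivated FBS. MTT read-out; viability expressed as % of untreated control. IC50 taken as the concentration giving 50% viability loss.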

[1] = target: Macrophage metalloelastase (Homo sapiens, UniProt P39900); experiment: Inhibition of recombinant human MMP12 (Phe99 to Leu271 residues) expressed in Escherichia coli using Ac-Pro-Leu-Gly-S-Leu-Leu-Gly-OEt as substrate after 1 hr measured at 1 min time interval for 30 mins by microplate photometric method
Method in brief: (§2)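 Commercial MMP kits; compound preincubated with enzyme before chromogenic substrate was added. Reactions at 37 °C for 1 h, with at least six inhibitor concentrations in triplicate. Absorbance at 410 nm read every 1 min for 30 min. NNGH used as reference inhibitor. IC50 taken from semi-logarithmic dose-response plots.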

[2] = target: Matrix metalloproteinase-14 (Homo sapiens, UniProt P50281); experiment: Inhibition of recombinant human MMP14 (Tyr112 to Arg298 residues) expressed in Escherichia coli using Ac-Pro-Leu-Gly-S-Leu-Leu-Gly-OEt as substrate after 1 hr measured at 1 min time interval for 30 mins by microplate photometric method; method in brief: as §2
[3] = target: Matrix metalloproteinase-9 (Homo sapiens, UniProt P14780); experiment: Inhibition of recombinant human MMP9 (Phe107 to Pro449 residues) expressed in Escherichia coli using Ac-Pro-Leu-Gly-S-Leu-Leu-Gly-OEt as substrate after 1 hr measured at 1 min time interval for 30 mins by microplate photometric method; method in brief: as §2
A549 = experiment: Cytotoxicity against human A549 cells assessed as reduction in cell viability after 48 hrs by MTT assay; format: functional, cell-based; settings: A549, 48 h; method in brief: as §1
Interstitial collagenase = target: T1, Interstitial collagenase (Homo sapiens, UniProt P03956); experiment: Inhibition of recombinant human MMP1 (Phe100 to Gln268 residues) using Ac-Pro-Leu-Gly-S-Leu-Leu-Gly-OEt as substrate after 1 hr measured at 1 min time interval for 30 mins by microplate photometric method; method in brief: as §2
T1 sequence (P03956 whole entry): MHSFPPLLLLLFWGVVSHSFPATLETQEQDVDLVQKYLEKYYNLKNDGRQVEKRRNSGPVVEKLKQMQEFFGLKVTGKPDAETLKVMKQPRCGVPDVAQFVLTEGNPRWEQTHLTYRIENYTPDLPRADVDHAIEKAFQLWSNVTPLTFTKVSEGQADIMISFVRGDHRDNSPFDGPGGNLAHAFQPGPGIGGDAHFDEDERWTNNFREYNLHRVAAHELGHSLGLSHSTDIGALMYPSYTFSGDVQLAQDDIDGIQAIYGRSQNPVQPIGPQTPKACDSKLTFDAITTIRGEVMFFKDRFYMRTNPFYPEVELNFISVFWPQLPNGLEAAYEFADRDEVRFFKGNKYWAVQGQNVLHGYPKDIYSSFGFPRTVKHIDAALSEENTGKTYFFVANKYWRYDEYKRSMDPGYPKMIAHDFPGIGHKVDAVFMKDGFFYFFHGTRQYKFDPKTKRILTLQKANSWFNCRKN

K562 = experiment: Cytotoxicity against human K562 cells assessed as reduction in cell viability after 48 hrs by MTT assay; format: functional, cell-based; settings: K562, 48 h; method in brief: as §1
[4] = target: 72 kDa type IV collagenase (Homo sapiens, UniProt P08253); experiment: Inhibition of recombinant human MMP2 (Tyr110 to Asp452 residues) using Ac-Pro-Leu-Gly-S-Leu-Leu-Gly-OEt as substrate after 1 hr measured at 1 min time interval for 30 mins by microplate photometric method; method in brief: as §2
Neutrophil collagenase = Neutrophil collagenase (Homo sapiens, UniProt P22894); experiment: Inhibition of recombinant human MMP8 (Phe99 to Gln269 residues) expressed in Escherichia coli using Ac-Pro-Leu-Gly-S-Leu-Leu-Gly-OEt as substrate after 1 hr measured at 1 min time interval for 30 mins by microplate photometric method; method in brief: as §2
MDA-MB-231 = experiment: Cytotoxicity against human MDA-MB-231 cells assessed as reduction in cell viability after 48 hrs by MTT assay; format: functional, cell-based; settings: MDA-MB-231, 48 h; method in brief: as §1
U-937 = experiment: Cytotoxicity against human U937 cells assessed as reduction in cell viability after 48 hrs by MTT assay; format: functional, cell-based; settings: U-937, 48 h; method in brief: as §1
[5] = target: MMP-2/MMP-9 (Homo sapiens) (UniProt P08253+P14780); experiment: Selectivity ratio of IC50 for recombinant human MMP9 (Phe107 to Pro449 residues) expressed in Escherichia coli to IC50 for recombinant human MMP2 (Tyr110 to Asp452 residues)

Chain of Matrix metalloproteinase-9 (P14780 whole entry): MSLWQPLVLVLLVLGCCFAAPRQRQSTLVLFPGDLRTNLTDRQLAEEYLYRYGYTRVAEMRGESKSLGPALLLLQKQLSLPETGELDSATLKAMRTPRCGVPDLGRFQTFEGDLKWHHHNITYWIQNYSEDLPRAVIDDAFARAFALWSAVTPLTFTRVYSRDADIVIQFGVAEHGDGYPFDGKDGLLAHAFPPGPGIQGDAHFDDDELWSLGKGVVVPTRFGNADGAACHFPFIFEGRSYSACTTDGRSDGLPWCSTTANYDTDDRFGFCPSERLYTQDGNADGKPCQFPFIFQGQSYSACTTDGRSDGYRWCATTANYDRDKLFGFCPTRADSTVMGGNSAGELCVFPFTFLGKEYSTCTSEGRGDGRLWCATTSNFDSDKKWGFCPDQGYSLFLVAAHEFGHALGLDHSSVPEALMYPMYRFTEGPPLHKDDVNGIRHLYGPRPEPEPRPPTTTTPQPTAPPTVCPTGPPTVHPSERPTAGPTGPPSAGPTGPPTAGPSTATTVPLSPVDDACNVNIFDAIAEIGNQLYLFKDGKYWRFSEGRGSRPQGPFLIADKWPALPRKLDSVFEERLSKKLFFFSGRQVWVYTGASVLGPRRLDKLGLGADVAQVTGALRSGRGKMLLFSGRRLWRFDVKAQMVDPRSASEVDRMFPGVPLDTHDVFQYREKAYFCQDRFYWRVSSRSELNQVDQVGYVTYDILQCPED
Chain of 72 kDa type IV collagenase (P08253 whole entry): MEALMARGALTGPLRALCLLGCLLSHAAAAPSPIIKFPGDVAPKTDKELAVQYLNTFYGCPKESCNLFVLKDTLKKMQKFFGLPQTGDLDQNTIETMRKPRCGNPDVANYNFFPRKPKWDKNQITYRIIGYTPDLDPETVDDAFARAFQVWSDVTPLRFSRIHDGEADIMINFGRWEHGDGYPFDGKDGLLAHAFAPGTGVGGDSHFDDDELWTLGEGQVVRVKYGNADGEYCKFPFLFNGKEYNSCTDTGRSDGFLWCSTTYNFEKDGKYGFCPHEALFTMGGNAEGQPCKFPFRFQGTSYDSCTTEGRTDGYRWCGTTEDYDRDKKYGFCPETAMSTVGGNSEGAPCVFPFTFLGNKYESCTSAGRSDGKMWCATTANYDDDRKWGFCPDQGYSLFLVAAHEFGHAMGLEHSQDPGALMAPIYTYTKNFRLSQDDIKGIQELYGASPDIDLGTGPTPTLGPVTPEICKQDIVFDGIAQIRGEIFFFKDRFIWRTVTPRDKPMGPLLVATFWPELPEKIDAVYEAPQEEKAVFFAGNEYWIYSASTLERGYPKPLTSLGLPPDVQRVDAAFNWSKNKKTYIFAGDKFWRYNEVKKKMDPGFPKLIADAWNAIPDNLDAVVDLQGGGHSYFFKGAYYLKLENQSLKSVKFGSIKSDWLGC
Chain of Neutrophil collagenase (P22894 whole entry): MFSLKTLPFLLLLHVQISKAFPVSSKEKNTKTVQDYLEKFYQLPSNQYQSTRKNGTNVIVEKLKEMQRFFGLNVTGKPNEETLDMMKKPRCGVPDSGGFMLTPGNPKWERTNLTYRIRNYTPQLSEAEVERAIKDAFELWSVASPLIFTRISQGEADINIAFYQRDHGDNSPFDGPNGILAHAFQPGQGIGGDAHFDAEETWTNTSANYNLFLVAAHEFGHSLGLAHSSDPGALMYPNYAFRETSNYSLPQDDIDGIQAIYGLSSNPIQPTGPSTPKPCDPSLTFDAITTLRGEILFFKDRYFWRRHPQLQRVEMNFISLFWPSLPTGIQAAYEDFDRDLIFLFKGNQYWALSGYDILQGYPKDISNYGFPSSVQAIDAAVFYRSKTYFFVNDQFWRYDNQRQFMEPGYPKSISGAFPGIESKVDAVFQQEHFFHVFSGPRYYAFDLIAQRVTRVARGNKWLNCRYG
Chain of Macrophage metalloelastase (P39900 whole entry): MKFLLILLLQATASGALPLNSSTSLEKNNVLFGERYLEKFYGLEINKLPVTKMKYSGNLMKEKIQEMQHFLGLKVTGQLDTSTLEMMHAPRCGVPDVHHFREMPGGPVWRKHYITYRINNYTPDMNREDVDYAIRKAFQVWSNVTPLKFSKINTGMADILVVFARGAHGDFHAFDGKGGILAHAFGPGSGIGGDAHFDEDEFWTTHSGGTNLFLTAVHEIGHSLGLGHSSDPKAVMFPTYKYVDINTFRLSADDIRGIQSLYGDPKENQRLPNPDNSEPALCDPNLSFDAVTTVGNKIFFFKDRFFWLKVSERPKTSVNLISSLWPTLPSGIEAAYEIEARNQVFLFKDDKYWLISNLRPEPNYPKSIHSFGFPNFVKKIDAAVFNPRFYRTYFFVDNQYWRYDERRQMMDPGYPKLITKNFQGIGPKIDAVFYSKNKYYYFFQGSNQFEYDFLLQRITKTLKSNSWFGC

| IC50 [1] | IC50 [2] | IC50 [3] | IC50 (Interstitial collagenase) | IC50 [4] | IC50 (Neutrophil collagenase) | Ratio IC50 [5] | Structure (SMILES) | IC50 (PBMC) | IC50 (A549) | IC50 (K562) | IC50 (MDA-MB-231) | IC50 (U-937) |
| --- | --- | --- | --- | --- | --- | --- | --- | --- | --- | --- | --- | --- |
| > 500 µM | 309 µM | 5.14 µM | > 500 µM | 8.52 µM | 483 µM | – | CC(C)CNC(=O)CC[C@H](NS(=O)(=O)c1ccc([N+](=O)[O-])cc1)C(=O)O | > 1000 µM | > 500 µM | 42.5 µM | > 500 µM | 93.8 µM |
| 95.2 µM | 109 µM | 6.37 µM | > 500 µM | 0.21 µM | 173 µM | > 25 | O=C(CC[C@H](NS(=O)(=O)c1ccc([N+](=O)[O-])cc1)C(=O)O)NCc1ccccc1 | > 1000 µM | 343 µM | 23.4 µM | 175 µM | 102 µM |
| 198 µM | 111 µM | 6.36 µM | > 500 µM | 4.07 µM | 346 µM | – | CCCCNC(=O)CC[C@H](NS(=O)(=O)c1ccc([N+](=O)[O-])cc1)C(=O)O | > 1000 µM | 276 µM | 19.7 µM | > 500 µM | 94 µM |
| 100 µM | 76.3 µM | 7 µM | > 500 µM | 1.65 µM | 199 µM | 4.24 | NC(=O)CC[C@H](NS(=O)(=O)c1ccc([N+](=O)[O-])cc1)C(=O)O | > 1000 µM | > 500 µM | > 500 µM | > 500 µM | > 500 µM |

Further lines, the compound ahead of its results:

| Structure (SMILES) | IC50 [1] | IC50 [2] | IC50 [3] | IC50 (Interstitial collagenase) | IC50 [4] | IC50 (Neutrophil collagenase) | Ratio IC50 [5] | IC50 (PBMC) | IC50 (A549) | IC50 (K562) | IC50 (MDA-MB-231) | IC50 (U-937) |
| --- | --- | --- | --- | --- | --- | --- | --- | --- | --- | --- | --- | --- |
| CCNC(=O)CC[C@H](NS(=O)(=O)c1ccc([N+](=O)[O-])cc1)C(=O)O | 109 µM | 87.1 µM | 4.8 µM | > 500 µM | 5.34 µM | 298 µM | – | > 1000 µM | 221 µM | > 500 µM | > 500 µM | 89.4 µM |
| CC(C)NC(=O)CC[C@H](NS(=O)(=O)c1ccc([N+](=O)[O-])cc1)C(=O)O | 493 µM | 301 µM | 5.97 µM | > 500 µM | 2.12 µM | > 500 µM | 2.82 | > 1000 µM | > 500 µM | 19.8 µM | > 500 µM | 95.1 µM |
| CNC(=O)CC[C@H](NS(=O)(=O)c1ccc([N+](=O)[O-])cc1)C(=O)O | > 500 µM | > 500 µM | 7.5 µM | > 500 µM | 2.85 µM | 401 µM | 2.63 | > 1000 µM | > 500 µM | > 500 µM | > 500 µM | > 500 µM |
